Assay outcomes from PubChem.
Hits are enriched below; roughly 2.9% of the tested compounds scored in any of these assays.
DENV2 CPE rescue = inhibitors of DENV2 cytopathic effect, primary screen, cell-based, plate reader, single concentration | DENV2-infected cells, cytopathic effect rescue | CPE inhibition, % at 9.99 µM | 350,000 tested, 1.7% active; in the data active = CPE inhibition above about 20%, passing the limit was not always enough; tested in BHK-21 cells
Statin myotox sup = suppressors of statin myotoxicity in C2C12 myotubes, primary screen, cell-based, single point, plate reader; AID 602340, 2012; rescue of ATP level, % at 7.49 µM; 330,000 tested, 0.78% active; C2C12 myotubes + simvastatin, ATP luminescence, 48 h; scaled: DMSO 0, geranylgeraniol control 100;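 active = mean ATP rescue above about 67%, or every replicate alone reaching that limit, limit read from the data, passing the limit was not always enough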;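 note: myotubes were challenged with 10 µM simvastatin during compound exposure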
PGC1a acetyl inh = inhibitors of PGC1a acetylation signal, primary screen, cell-based, U2OS, AlphaScreen, inhibitor mode; inhibition, % at 15.6 µM; 350,000 tested, 0.17% active; AlphaScreen anti-acetyl-lysine; with virally co-expressed GCN5 acetyltransferase;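 active = every replicate shows inhibition of at least 40%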
S100A4 MyoIIA = inhibitors of S100A4-myosin IIA peptide binding, primary screen, biochemical, fluorescence polarization, TAMRA-MyoIIA peptide; Protein S100-A4 (Homo sapiens), P26447; 360,000 tested, 0.14% active; inhibition, % at 10.7 µM;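 active = mean inhibition of at least 70% across replicates, with every replicate also reaching that level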
Target sequence (P26447 whole entry, looked up): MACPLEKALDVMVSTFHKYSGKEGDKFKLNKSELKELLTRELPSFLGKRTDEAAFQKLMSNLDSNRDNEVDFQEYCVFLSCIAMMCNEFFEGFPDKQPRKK
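Material: human S100A4 monomer with TAMRA-labelled myosin IIA peptide; buffer or medium: HEPES pH 7.2 with CaCl2, KCl, NaCl, DTT, Triton; compound dosing: one concentration per compound; schedule: 5 min incubation before reading; benchmarks: neutral control DMSO, positive control TFP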
SIRT5 inh = SIRT5 desuccinylase inhibitors, primary screen, biochemical, fluorescence imaging, single point, set 5 | 330,000 tested, 1.1% active | inhibition, % at 15 µM | Purified SirT5, succinyl-peptide AMC, trypsin-coupled fluorescence; in the data active = inhibition above about 15%
Target sequence (Q9NXA8 whole entry, looked up): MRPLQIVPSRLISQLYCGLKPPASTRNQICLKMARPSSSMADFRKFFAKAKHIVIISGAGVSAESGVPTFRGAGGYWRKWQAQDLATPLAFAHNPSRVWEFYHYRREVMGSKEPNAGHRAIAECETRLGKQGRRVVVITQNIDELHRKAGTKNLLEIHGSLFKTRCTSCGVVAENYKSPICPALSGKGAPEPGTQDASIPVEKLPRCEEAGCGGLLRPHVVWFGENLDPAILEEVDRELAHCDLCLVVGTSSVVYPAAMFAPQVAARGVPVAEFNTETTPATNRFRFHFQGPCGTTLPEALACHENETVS
Hits are given with their value; – = inactive; ? = inconclusive; · = no result given; ! = repeats disagree.

SMILES	DENV2 CPE rescue	Statin myotox sup	PGC1a acetyl inh	S100A4 MyoIIA	SIRT5 inh
CCCC#Cc1ccc([C@@H]2[C@H]3CN(C(=O)NC4CCCC4)CC(=O)N3[C@H]2CO)cc1	22	·	–	–	–
CN(C[C@H]1N[C@@H](CO)[C@@H]1c1ccc(C2=CCCC2)cc1)C(=O)c1ccc(F)cc1	–	–	78.8	–	–
Cc1cccc(S(=O)(=O)N2CCCCN3[C@H](CO)[C@H](c4ccc(C#C[C@@H](C)O)cc4)[C@H]3C2)c1	–	–	–	–	–
CCCC#Cc1ccc2c(c1)O[C@H](CN(C)C(=O)c1ccncc1)[C@@H](C)CN([C@H](C)CO)S2(=O)=O	–	–	–	–	–
COCC(=O)OC/C(O)=C(\C#N)c1nc2ccccc2[nH]1	·	–	–	–	–
CC(=O)N(C)C[C@H]1[C@H](c2ccc(-c3ccc(F)cc3)cc2)[C@@H](CO)N1C(C)=O	33.1	–	–	–	–
CC(=O)N1CC(=O)N2[C@@H](CO)[C@H](c3ccc(-c4ccc(C(=O)N(C)C)cc4)cc3)[C@@H]2C1	–	·	–	–	22.7
COc1ccc(S(=O)(=O)Nc2ccc3c(c2)C(=O)N([C@H](C)CO)C[C@H](C)[C@@H](CN(C)Cc2ccc(C(F)(F)F)cc2)OCCCC[C@H](C)O3)cc1	–	·	–	–	–
CCn1c(=O)c2cc(C(=O)N3CCN(C)CC3)sc2c2ccccc21	?	–	·	–	–
Cc1cc(C)c2sc(N(CCCN(C)C)C(=O)c3ccc(S(=O)(=O)N(C)Cc4ccccc4)cc3)nc2c1	–	–	–	–	–
COc1ccc(S(=O)(=O)Nc2ccc3c(c2)C(=O)N([C@@H](C)CO)C[C@@H](C)[C@H](CN(C)S(=O)(=O)c2cccs2)OCCCC[C@@H](C)O3)cc1	–	–	–	–	16
Cc1ccc(CCNC(=O)CCS(=O)(=O)Cc2ccc(C)cc2)cc1	–	–	–	–	–
COc1ccccc1-c1nnc(NC(=O)c2ccc(S(=O)(=O)N3CCCC3)cc2)o1	–	–	·	–	–
O=C(NCC(F)(F)F)[C@H]1[C@H](CO)[C@H]2Cn3c(cccc3=O)[C@@H]1N2CC1CCCC1	–	·	–	–	–
COCC#Cc1cnc2c(c1)C(=O)N([C@H](C)CO)C[C@H](C)[C@@H](CN(C)C(=O)Nc1cccc(F)c1)O2	–	–	–	–	–
C[C@H](O)C#Cc1ccc2c(c1)O[C@H](CN(C)CC1CC1)[C@@H](C)CN([C@@H](C)CO)S2(=O)=O	·	–	–	·	·
CC(C)(C)n1nnnc1C(c1cc2ccccc2o1)N1CCOCC1 (stereo unspecified)	107	·	·	–	–
COc1cccc(S(=O)(=O)N2CCCCN3[C@H](CO)[C@H](c4ccc(C#CC(C)C)cc4)[C@@H]3C2)c1	–	·	–	–	–
COc1ccc(Nc2nc(-c3sc(N)nc3C)cs2)cc1	·	–	–	·	·
O=C(c1ccccc1F)N1CCC2CC1c1cc(N3CCCCC3)ccc12 (stereo unspecified)	42	–	–	–	–
O=C(Nc1nnc(-c2ccco2)o1)c1ccc(S(=O)(=O)N2CCCC2)cc1	–	·	·	–	–
CCC(=O)N1C[C@@H](C)[C@@H](OC)CN(C)C(=O)c2ccc(NC(=O)Nc3ccc(Cl)cc3)cc2OC[C@@H]1C	–	–	–	·	–
CC(=O)c1cccc(NC(=O)c2noc3c2CCc2ccccc2-3)c1	22	–	–	–	–
CCSc1sccc1C1C(C#N)=C(N)N(c2cccnc2)C2=C1C(=O)CC(C)(C)C2 (stereo unspecified)	·	77	–	·	·
Cc1nc(N)sc1-c1nnc(SCC(=O)Nc2ccccc2C(F)(F)F)n1C	·	142	–	·	·
SMILES	DENV2 CPE rescue	Statin myotox sup	PGC1a acetyl inh	S100A4 MyoIIA	SIRT5 inh
C[C@@H]1CN([C@@H](C)CO)C(=O)c2cc(NS(C)(=O)=O)ccc2O[C@@H](C)CCCCO[C@H]1CN(C)S(=O)(=O)c1ccc(F)cc1	67.2	–	–	–	–
C[C@H](CO)N1C[C@H](C)[C@@H](CN(C)C(=O)NC2CCCCC2)Oc2c(NC(=O)Nc3cccc4ccccc34)cccc2C1=O	·	–	–	–	–
O=C(N/N=C/c1ccc([N+](=O)[O-])cc1)c1cccnc1	–	–	–	–	–
COc1ccc(NC(=O)C2CCCN(c3cnccn3)C2)c(OC)c1 (stereo unspecified)	–	–	–	–	16.4
CN(C)C(=O)c1cccc(-c2ccc([C@H]3[C@@H](CO)N4C(=O)CN(C(=O)C5CCCCC5)C[C@@H]34)cc2)c1	–	·	–	–	–
Cc1noc(C)c1NC(=O)Nc1cccc2c1O[C@H](CN(C)C(=O)NC(C)C)[C@H](C)CN([C@@H](C)CO)C2=O	–	–	–	–	–
CCCC#Cc1ccc2c(c1)O[C@@H](CN(C)CC1CCOCC1)[C@H](C)CN([C@H](C)CO)S2(=O)=O	–	–	–	–	24
Cc1cc(C(=O)Nc2cccc3c2O[C@@H](CN(C)C(=O)Nc2ccc(C(F)(F)F)cc2)[C@@H](C)CN([C@@H](C)CO)C3=O)n(C)n1	–	–	–	–	–
C[C@H](CO)N1C[C@H](C)[C@H](CN(C)C(=O)c2ccncc2)OCCCC[C@H](C)Oc2ccc(NS(=O)(=O)c3cn(C)cn3)cc2C1=O	24.3	·	–	–	–
Cc1noc(C)c1NC(=O)N(C)C[C@@H]1Oc2ccc(NS(=O)(=O)c3c(C)noc3C)cc2C(=O)N([C@@H](C)CO)C[C@@H]1C	·	·	–	·	·
CC(C)C[C@H](NC(=O)c1nc[nH]c1C(=O)NC1CCN(C(=O)OC(C)(C)C)CC1)C(=O)OC(C)(C)C	50	–	·	–	·
Cc1ccc2c(c1)NC(C(C)(C)C)CO2 (stereo unspecified)	·	115	–	·	·
COc1cc(CN(C)Cc2cccc3ccccc23)cc([N+](=O)[O-])c1O	42	–	·	–	–
COc1ccc(NC(=O)Nc2ccc3c(c2)CC(=O)N([C@@H](C)CO)C[C@@H](C)[C@H](CN(C)C(=O)Nc2ccc(C(F)(F)F)cc2)O3)cc1	?	–	–	·	·
COc1ccc(-c2cc3nc(-c4ccccc4)cc(N4CCN(C(=O)c5ccsc5)CC4)n3n2)cc1	63	–	–	–	–
CCCNC(=O)OC1CC2CC1[C@H]1CCCCN1C2=O (stereo partly specified)	29.3	·	·	–	–
CCOC(=O)c1c(-c2ccc(OC)cc2)csc1NC(=O)CCN1CCOCC1	–	·	·	–	–
CC(C)NC(=O)N1CC(=O)N2[C@@H](CO)[C@@H](c3ccc(C#CCN(C)C)cc3)[C@@H]2C1	–	·	–	–	–
